# Assay results as given in ChEMBL document CHEMBL1145471, “Small molecule regulators of autophagy identified by an image-based high-throughput screen” (Proc Natl Acad Sci U S A, 2007).
# Legend:
# Format in all cases: functional
# H4 [1] = assay: Increase in light chain 3-GFP+ autophagosome vesicle number per cell in human H4 cells at 7.71 uM after 24 hrs by high throughput fluorescence microscopy relative to control
# How it was run: (§1)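 H4 cells stably expressing LC3-GFP were grown in DMEM with 10% FBS and 2 mM L-glutamine at 37°C, 5% CO2. They were exposed to each compound for 24 h, with DMSO as negative and rapamycin as positive control. Cells were then fixed in 4% paraformaldehyde and stained with 3 μg/ml DAPI. High-throughput fluorescence imaging scored LC3-GFP spot number, size and intensity, expressed relative to DMSO. Mean ± SD of triplicates; experiments repeated three times.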
# H4 [2] = assay: Increase in long-lived protein degradation in human H4 cells after 24 hrs relative to control; set-up: concentration or dose not given beside the values
# H4 [3] = assay: Increase in light chain 3-GFP+ autophagosome vesicle area per cell in human H4 cells at 4.8 uM after 24 hrs by high throughput fluorescence microscopy relative to control
# How it was run: (§2)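 H4 cells stably expressing LC3-GFP, seeded in 96-well plates and exposed to compound for 24 h; fixed in 4% paraformaldehyde, nuclei stained with 3 μg/ml DAPI. Automated fluorescence microscopy scored number, size and intensity of LC3-GFP spots; values expressed relative to DMSO-treated wells, rapamycin positive control. Triplicate wells, mean ± SD; experiments repeated three times.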
# H4 [4] = assay: Increase in light chain 3-GFP+ autophagosome vesicle number per cell in human H4 cells at 4.8 uM after 24 hrs by high throughput fluorescence microscopy relative to control
# How it was run: (§3)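 H4 cells stably expressing LC3-GFP, kept in DMEM/10% FBS at 37°C, 5% CO2, were seeded in 96-well plates and exposed to compound for 24 h. Cells were then fixed in 4% paraformaldehyde and stained with 3 μg/ml DAPI. Automated fluorescence microscopy scored the number, size and intensity of LC3-GFP spots. Values are percent of DMSO wells, in triplicate, mean ± SD. Rapamycin served as positive control.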
# H4 [5] = assay: Increase in light chain 3-GFP+ autophagosome vesicle intensity per cell in human H4 cells at 7.71 uM after 24 hrs by high throughput fluorescence microscopy relative to control; how it was run: as §1
# H4 [6] = assay: Increase in long-lived protein degradation in human H4 cells after 4 hrs relative to control; set-up: concentration or dose not given beside the values
# H4 [7] = assay: Increase in long-lived protein degradation in human H4 cells after 2 hrs relative to control; set-up: concentration or dose not given beside the values
# H4 [8] = assay: Effect on FYVE-RFP+ vesicle intensity per cell in human H4 cells after 8 hrs relative to control; set-up: concentration or dose not given beside the values
# How it was run: (§4)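 H4 cells stably expressing FYVE-RFP (H4-FYVE), grown in DMEM with 10% FBS, penicillin/streptomycin and 2 mM L-glutamine at 37°C, 5% CO2, seeded in 96-well plates and exposed to compound. Fixed in 4% paraformaldehyde, nuclei stained with 3 μg/ml DAPI, FYVE-RFP+ vesicles quantified by high-throughput fluorescence microscopy against DMSO control. Triplicate wells, mean ± SD.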
# H4 [9] = assay: Induction of light chain 3-GFP level in human H4 cells at 7.71 uM after 24 hrs by high throughput fluorescence microscopy relative to control
# How it was run: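 H4 cells stably expressing LC3-GFP, grown in DMEM with 10% FBS, penicillin/streptomycin and 2 mM L-glutamine at 37°C, 5% CO2. Cells were seeded in 96-well plates and exposed to library compounds at 3–12 μM for 24 h, then fixed in 4% paraformaldehyde and stained with 3 μg/ml DAPI. LC3-GFP spot number, size and intensity were measured by high-throughput fluorescence microscopy and expressed relative to DMSO. Triplicates, mean ± SD.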
# H4 [10] = assay: Increase in light chain 3-GFP+ autophagosome vesicle area per cell in human H4 cells at 7.71 uM after 24 hrs by high throughput fluorescence microscopy relative to control
# How it was run: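 H4 cells stably expressing LC3-GFP, seeded in 96-well plates and exposed to compound for 24 h; screening concentrations were 3–12 μM, with rapamycin 0.22 μM and bafilomycin A1 0.40 μM. Cells fixed in 4% paraformaldehyde and stained with 3 μg/ml DAPI. Number, size and intensity of LC3-GFP spots measured by high-throughput fluorescence microscopy and expressed as percent of DMSO-treated wells. Rapamycin was the positive control. Triplicate wells, mean ± SD; experiments repeated three times.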
# H4 [11] = assay: Increase in long-lived protein degradation in human H4 cells after 1 hr relative to control; set-up: concentration or dose not given beside the values
# H4 [12] = assay: Increase in light chain 3-GFP+ autophagosome vesicle intensity per cell in human H4 cells at 4.8 uM after 24 hrs by high throughput fluorescence microscopy relative to control; how it was run: as §2
# H4 [13] = assay: Induction of light chain 3-GFP level in human H4 cells at 4.8 uM after 24 hrs by high throughput fluorescence microscopy relative to control; how it was run: as §3
# H4 [14] = assay: Effect on FYVE-RFP+ vesicle intensity per cell in human H4 cells after 4 hrs relative to control; set-up: concentration or dose not given beside the values; how it was run: as §4
# H4 [15] = assay: Effect on FYVE-RFP+ vesicle intensity per cell in human H4 cells after 2 hrs relative to control; set-up: concentration or dose not given beside the values; how it was run: as §4
structure (smiles),measurement,setting,value
NCCNS(=O)(=O)c1cccc2cnccc12,Activity,H4 [1],130.98%
same,Activity,H4 [2],96.19%
same,Activity,H4 [3],172.66%
same,Activity,H4 [4],181.04%
same,Activity,H4 [5],156.16%
same,Activity,H4 [6],96.55%
same,Activity,H4 [7],91.55%
same,Activity,H4 [8],83.01%
same,Activity,H4 [9],96.7%
same,Activity,H4 [10],139.79%
same,Activity,H4 [11],100.94%
same,Activity,H4 [12],15083%
same,Activity,H4 [13],49.3%
same,Activity,H4 [14],79.63%
same,Activity,H4 [15],102.35%
